IC50 and GI50 data for 8 compounds are collected here from ChEMBL document CHEMBL2424657, “Identification of the KDM2/7 histone lysine demethylase subfamily inhibitor and its antiproliferative activity” (J Med Chem, 2013).

For assay [1], the target named is Lysine-specific demethylase 6A (Homo sapiens, UniProt O15550). Briefly: Inhibition of human recombinant KDM6A after 120 mins.
Assay [2] addresses Lysine-specific demethylase 5A (Homo sapiens, UniProt P29375). Nature of the assay: Inhibition of KDM5A (unknown origin) using H3K4me3 peptide and 2-oxoglutarate as substrate after 1 hr by FDH-coupled assay. The gist of the method:
(§1)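 Run as the FDH-coupled KDM4C format, with compounds in DMSO and activity relative to a DMSO control. KDM4A was used at 0.37 mg/mL final with H3K9me3 peptide. KDM5A was used at 0.64 mg/mL final with H3K4me3 peptide. Values are means of two experiments.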

Assay [3] addresses Histone lysine demethylase PHF8 (Homo sapiens, UniProt Q9UPP1). Briefly: Inhibition of KDM7B (unknown origin) using H3K4me3K9me2 and 2-oxoglutarate as substrate after 1 hr by matrix-assisted laser desorption ionization time of flight mass spectrometry. The essentials:
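Enzyme (0.5 mg/mL) was reacted with 5 μM H3K4me3K9me2 peptide, 0.5 mM 2-oxoglutarate, 20 μM Fe(II), 20 μM ZnCl2, 0.5 mM ascorbate, 150 mM KCl, glutathione and DTT in 10 mM Tris-HCl pH 8.0 for 1 h at 37 °C. Inhibition was calculated from the remaining H3K9me2, and IC50 was taken as the concentration halving H3K9me2 removal. Values are means of two experiments.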

Assay [4] has as its target T1, Lysine-specific demethylase 4C (Homo sapiens, UniProt Q9H3R0).
T1 sequence (Q9H3R0 whole entry): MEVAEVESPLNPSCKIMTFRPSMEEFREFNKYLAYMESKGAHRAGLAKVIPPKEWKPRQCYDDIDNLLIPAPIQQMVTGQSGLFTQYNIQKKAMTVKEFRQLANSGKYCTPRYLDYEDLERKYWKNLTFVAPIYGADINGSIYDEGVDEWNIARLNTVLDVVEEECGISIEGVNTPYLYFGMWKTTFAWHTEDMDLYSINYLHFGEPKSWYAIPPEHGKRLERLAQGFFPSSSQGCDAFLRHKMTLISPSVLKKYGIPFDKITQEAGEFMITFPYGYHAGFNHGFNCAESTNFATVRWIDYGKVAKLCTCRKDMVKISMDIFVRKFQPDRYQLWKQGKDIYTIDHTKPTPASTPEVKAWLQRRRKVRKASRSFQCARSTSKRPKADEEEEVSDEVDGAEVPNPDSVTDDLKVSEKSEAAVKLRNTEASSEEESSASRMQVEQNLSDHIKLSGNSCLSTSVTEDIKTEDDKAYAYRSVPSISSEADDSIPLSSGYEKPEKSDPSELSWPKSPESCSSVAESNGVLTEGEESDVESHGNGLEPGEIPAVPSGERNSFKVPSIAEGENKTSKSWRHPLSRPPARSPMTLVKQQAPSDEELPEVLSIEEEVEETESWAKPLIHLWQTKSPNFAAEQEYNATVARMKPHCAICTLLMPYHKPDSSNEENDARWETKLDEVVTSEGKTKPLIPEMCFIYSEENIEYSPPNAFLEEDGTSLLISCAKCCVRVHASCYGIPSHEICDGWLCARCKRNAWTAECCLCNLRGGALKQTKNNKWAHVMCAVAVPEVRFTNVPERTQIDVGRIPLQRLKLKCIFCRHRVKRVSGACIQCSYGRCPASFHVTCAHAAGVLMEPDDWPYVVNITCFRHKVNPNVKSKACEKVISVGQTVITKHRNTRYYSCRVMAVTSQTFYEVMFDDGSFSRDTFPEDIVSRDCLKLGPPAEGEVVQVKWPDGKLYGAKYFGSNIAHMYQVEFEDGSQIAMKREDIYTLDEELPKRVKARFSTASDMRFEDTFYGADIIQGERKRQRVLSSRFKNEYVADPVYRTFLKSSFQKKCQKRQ
Briefly: Inhibition of KDM4C (unknown origin) using H3K9me3 peptide and 2-oxoglutarate as substrate after 1 hr by FDH-coupled assay.

Assay [5] deals with T2, Lysine-specific demethylase 4A (Homo sapiens, UniProt O75164).
T2 sequence (O75164 whole entry): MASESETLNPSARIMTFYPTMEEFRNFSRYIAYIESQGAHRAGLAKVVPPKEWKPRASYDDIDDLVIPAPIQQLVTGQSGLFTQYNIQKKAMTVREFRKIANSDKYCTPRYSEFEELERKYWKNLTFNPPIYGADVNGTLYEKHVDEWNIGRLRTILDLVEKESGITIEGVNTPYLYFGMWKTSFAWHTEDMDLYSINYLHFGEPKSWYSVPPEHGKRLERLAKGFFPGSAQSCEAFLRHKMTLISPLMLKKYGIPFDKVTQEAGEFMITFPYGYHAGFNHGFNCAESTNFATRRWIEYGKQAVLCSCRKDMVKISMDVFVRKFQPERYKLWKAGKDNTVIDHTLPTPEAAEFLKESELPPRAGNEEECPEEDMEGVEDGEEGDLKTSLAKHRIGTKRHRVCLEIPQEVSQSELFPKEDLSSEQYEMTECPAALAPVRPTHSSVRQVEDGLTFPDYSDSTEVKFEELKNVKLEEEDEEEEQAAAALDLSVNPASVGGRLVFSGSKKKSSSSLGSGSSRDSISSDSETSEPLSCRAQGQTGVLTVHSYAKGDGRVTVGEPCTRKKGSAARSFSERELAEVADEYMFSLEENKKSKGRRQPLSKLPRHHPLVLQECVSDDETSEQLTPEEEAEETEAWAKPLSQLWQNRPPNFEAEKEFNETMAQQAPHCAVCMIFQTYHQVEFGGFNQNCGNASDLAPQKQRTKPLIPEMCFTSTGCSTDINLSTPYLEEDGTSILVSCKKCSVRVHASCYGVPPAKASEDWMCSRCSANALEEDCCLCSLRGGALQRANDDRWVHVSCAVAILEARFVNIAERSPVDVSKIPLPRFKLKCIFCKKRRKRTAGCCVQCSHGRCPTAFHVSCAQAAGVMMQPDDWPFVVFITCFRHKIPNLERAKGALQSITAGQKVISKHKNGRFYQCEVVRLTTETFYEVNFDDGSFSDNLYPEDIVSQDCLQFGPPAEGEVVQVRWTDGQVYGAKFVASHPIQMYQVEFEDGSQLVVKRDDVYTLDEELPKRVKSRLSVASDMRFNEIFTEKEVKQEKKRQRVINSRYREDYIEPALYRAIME
Briefly: Inhibition of KDM4A (unknown origin) using H3K9me3 peptide and 2-oxoglutarate as substrate after 1 hr by FDH-coupled assay. The essentials: as §1

For assay [6], the target named is T3, Lysine-specific demethylase 2A (Homo sapiens, UniProt Q9Y2K7).
T3 sequence (Q9Y2K7 whole entry): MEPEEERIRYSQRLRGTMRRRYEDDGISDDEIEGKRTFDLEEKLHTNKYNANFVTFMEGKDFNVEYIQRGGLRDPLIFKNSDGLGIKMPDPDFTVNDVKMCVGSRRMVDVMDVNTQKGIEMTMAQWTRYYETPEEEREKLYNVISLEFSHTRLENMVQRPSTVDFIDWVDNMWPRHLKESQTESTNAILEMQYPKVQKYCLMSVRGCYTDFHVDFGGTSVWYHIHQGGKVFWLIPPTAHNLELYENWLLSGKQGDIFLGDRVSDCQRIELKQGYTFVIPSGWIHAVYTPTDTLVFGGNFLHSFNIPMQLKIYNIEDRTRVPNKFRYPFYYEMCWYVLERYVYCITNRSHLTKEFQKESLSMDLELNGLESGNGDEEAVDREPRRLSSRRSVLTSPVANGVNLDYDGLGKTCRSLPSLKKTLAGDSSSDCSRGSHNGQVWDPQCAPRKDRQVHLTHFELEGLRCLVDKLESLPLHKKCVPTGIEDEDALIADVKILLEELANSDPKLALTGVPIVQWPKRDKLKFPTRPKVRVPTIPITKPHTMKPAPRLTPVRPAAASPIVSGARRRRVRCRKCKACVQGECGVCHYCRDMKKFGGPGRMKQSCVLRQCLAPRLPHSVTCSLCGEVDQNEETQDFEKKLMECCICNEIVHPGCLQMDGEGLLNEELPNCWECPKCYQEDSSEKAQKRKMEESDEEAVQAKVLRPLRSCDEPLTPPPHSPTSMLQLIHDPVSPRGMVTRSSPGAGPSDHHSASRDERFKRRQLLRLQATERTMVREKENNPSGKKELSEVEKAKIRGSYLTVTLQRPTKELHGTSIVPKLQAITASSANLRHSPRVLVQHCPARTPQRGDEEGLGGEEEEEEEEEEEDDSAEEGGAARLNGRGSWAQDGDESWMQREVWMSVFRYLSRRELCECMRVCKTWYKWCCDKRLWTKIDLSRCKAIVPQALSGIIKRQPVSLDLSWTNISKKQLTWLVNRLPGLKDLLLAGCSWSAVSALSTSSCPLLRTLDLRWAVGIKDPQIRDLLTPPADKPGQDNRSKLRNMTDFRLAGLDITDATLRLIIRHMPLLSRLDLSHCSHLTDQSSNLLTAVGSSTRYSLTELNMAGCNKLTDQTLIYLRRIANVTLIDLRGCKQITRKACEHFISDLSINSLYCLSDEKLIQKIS
Briefly: Inhibition of KDM2A (unknown origin).

Assay [7] can be described thus: Growth inhibition of human KYSE-150 cells after 48 hrs by MTT assay. It is filed as functional. The settings on record: KYSE-150, 48 h. The gist of the method: (§2)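 Cells were seeded at 5000/well in RPMI 1640 with 10% FBS and allowed to attach overnight, then exposed for 48 h at 37 °C in 5% CO2. MTT was added for 3 h, and the dye was solubilized in HCl–2-propanol and read at 560 nm (reference 750 nm).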

A further assay has as its system HeLa. Nature of the assay: Growth inhibition of human HeLa cells after 48 hrs by MTT assay. It is filed as functional. The gist of the method: as §2
For orientation: Tetrazolium assays rely on reduction of a dye to a coloured formazan, in cell work by metabolically active cells.

Assay [8] concerns the target T4, Lysine-specific demethylase 7A (Homo sapiens, UniProt Q6ZMT4).
T4 sequence (Q6ZMT4 whole entry): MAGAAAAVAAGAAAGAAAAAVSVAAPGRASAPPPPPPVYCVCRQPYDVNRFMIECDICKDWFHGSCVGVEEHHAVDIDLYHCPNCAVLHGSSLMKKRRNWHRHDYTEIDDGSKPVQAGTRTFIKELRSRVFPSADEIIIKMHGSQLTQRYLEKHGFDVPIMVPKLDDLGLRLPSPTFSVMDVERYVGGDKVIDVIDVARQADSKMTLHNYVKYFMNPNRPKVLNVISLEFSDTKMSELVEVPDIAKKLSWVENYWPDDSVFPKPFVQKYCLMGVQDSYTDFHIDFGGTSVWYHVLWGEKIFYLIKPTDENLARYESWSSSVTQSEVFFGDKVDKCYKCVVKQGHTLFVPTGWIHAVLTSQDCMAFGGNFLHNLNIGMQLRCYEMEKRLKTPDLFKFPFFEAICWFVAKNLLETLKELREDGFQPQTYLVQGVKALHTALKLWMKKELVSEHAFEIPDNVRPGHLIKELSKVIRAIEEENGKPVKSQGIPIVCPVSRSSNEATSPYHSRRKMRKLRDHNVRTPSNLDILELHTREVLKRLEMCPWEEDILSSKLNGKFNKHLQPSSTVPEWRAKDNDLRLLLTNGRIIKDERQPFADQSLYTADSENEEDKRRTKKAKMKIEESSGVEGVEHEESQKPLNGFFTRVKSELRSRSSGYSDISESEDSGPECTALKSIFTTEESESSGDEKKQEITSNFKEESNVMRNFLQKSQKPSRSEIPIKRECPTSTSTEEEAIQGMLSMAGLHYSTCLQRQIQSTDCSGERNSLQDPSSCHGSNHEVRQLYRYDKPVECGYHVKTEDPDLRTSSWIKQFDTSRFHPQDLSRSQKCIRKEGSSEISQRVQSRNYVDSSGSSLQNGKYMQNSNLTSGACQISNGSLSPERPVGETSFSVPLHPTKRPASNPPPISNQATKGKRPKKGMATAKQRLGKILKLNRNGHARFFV
Briefly: Inhibition of KDM7A (unknown origin) using K27me2 peptide as substrate by MALDI assay.

Structures are written as SMILES. A value given as a limit tells only on which side of the number the result lay.

Lysine-specific demethylase 5A, sequence (P29375 whole entry): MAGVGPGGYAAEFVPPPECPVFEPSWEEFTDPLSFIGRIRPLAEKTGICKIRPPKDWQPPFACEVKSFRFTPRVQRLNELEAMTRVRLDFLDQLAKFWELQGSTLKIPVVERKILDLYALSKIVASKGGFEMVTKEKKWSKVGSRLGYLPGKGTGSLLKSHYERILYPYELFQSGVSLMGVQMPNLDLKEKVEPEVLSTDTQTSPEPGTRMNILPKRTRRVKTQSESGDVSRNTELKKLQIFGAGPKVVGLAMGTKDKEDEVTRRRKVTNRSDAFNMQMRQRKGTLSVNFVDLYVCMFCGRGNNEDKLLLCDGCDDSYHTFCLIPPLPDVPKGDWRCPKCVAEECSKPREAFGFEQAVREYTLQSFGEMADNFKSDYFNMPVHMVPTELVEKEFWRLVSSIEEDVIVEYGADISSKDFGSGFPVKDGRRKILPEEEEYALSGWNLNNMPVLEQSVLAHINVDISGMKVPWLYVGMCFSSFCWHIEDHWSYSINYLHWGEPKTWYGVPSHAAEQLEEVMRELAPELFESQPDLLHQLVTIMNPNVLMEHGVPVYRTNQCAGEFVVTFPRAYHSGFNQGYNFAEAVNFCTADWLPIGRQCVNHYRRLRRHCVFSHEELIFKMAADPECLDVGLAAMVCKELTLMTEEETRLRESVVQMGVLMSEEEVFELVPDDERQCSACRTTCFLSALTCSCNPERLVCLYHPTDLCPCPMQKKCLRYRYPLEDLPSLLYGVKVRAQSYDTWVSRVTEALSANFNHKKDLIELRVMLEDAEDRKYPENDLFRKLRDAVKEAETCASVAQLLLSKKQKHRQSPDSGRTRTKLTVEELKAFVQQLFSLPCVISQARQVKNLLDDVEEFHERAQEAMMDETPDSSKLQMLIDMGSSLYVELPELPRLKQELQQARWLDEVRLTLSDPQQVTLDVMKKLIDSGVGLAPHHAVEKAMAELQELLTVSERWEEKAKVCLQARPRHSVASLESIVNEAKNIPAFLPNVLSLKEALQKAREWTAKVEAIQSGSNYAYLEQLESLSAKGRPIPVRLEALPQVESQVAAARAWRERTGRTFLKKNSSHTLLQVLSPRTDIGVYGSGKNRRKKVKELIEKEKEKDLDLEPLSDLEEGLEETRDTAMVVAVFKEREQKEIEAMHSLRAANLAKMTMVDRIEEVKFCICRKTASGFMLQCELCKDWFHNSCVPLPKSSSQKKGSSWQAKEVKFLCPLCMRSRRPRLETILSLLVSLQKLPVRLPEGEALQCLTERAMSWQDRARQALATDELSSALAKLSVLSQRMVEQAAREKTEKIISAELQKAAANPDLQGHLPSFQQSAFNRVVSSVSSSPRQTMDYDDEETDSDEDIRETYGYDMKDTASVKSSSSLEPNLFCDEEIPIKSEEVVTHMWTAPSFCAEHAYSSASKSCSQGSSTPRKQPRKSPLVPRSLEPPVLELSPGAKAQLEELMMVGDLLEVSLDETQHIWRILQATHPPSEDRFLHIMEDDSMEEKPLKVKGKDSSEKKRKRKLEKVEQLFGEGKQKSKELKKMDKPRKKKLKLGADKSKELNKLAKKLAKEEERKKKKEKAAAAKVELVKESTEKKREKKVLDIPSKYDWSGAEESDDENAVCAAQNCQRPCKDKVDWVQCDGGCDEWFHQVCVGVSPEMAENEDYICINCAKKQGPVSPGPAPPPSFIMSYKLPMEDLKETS
Histone lysine demethylase PHF8, sequence (Q9UPP1 whole entry): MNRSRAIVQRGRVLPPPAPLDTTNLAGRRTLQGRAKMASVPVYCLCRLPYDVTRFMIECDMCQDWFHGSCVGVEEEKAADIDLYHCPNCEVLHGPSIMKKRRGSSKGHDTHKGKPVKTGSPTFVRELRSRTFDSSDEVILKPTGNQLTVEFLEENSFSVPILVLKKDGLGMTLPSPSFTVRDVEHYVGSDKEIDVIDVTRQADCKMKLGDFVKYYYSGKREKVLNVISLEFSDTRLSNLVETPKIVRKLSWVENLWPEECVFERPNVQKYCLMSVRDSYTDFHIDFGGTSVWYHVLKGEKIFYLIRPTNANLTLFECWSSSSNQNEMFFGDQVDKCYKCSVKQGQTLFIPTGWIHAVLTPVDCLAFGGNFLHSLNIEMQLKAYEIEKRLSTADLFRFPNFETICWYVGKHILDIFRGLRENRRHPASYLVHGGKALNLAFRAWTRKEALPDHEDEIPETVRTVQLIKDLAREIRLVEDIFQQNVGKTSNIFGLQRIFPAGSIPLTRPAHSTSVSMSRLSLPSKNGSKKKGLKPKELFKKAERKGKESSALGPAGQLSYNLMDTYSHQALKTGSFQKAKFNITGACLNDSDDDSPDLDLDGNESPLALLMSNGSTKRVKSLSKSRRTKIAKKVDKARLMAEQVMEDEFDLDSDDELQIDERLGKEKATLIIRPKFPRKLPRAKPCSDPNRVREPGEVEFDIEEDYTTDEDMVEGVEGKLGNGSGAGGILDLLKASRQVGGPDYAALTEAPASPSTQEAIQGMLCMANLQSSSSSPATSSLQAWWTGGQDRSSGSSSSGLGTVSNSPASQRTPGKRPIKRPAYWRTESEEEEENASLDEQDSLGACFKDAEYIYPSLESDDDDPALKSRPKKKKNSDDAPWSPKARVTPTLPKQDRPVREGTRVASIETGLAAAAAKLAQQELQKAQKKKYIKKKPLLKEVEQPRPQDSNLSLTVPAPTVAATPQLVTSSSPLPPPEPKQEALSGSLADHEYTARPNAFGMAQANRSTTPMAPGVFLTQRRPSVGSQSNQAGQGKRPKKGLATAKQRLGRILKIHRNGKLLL
Lysine-specific demethylase 6A, sequence (O15550 whole entry): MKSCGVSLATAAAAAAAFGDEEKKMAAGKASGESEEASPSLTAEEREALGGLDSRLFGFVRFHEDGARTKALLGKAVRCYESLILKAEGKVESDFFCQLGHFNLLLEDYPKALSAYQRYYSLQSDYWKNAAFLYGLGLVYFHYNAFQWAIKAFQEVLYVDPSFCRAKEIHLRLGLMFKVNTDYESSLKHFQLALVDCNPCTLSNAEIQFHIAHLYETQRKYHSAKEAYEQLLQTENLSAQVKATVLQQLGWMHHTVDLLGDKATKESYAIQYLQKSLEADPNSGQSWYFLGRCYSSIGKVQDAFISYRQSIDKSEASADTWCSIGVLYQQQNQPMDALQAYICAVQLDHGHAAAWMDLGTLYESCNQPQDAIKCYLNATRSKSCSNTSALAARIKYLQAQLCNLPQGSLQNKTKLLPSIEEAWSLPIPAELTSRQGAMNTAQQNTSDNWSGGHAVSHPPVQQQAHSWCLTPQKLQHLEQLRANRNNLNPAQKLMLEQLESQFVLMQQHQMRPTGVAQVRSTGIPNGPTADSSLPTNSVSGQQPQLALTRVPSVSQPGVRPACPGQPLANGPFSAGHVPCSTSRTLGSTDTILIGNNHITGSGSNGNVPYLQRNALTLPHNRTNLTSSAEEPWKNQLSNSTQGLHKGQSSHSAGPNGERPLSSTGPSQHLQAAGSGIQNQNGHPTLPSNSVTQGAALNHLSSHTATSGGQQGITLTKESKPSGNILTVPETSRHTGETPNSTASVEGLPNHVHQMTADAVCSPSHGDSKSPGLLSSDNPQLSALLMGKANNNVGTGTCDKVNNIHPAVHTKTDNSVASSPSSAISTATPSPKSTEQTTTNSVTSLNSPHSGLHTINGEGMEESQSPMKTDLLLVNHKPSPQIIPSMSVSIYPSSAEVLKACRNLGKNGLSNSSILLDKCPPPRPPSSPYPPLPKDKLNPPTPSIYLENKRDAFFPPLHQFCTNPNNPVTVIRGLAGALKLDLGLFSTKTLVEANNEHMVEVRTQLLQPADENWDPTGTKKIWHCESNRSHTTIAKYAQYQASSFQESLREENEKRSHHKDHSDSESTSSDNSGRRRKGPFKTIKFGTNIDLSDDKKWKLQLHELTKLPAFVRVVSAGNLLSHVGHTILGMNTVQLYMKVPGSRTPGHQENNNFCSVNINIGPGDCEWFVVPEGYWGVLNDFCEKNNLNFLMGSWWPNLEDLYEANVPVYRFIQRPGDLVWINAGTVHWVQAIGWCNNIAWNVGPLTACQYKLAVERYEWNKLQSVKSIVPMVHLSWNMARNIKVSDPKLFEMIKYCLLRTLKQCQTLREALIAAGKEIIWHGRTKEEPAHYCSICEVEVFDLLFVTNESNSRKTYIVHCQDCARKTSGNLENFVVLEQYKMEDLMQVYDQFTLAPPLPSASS

As for `O=C(O)CCN(O)C(=O)CCCCCCCCC1CCCCCC1`, the half-inhibitory concentration (IC50) in [1] was over 100 µM; in assay [2], 55 µM; in [3], 9.1 µM; in [4] it was over 120 µM; in assay [5], 99 µM; in [6], 15 µM.

As to `COC(=O)CCN(O)C(=O)CCCCCCCCC(C)C`, the half-maximal inhibitory concentration (IC50) in [1] is over 100 µM; in [2], 210 µM; in assay [3], 150 µM; in [4], 110 µM; in assay [5], over 120 µM.

Regarding `CC(C)CCCCCCCCC(=O)N(O)CCC(=O)O`, the concentration for half-maximal inhibition (IC50) in assay [1] is over 100 µM; in assay [2], 110 µM; in [3], 24 µM; in assay [4], 55 µM; in assay [5] it was 92 µM; in [6], 8.1 µM.

For the compound `O=C(O)CCN(O)C(=O)CCCCCCCCC1CCCC1`, the IC50 was over 100 µM in [1]; 35 µM in assay [2]; 43 µM in assay [3]; 78 µM in [4]; over 120 µM in assay [5]; 16 µM in assay [6].

Consider `O=C(O)c1ccnc(C(=O)O)c1`, for which the results for the IC50 in assay [2], in assay [3] and in assay [8] were 100 µM, over 250 µM and 15 µM, respectively. Moreover, the GI50 (in [7]; in the assay on HeLa) was over 240 µM in each case.

On to `CCCCCCCCCC(=O)N(O)CCC(=O)O`, for which the half-maximal inhibitory concentration (IC50) in assay [1] was over 100 µM; in assay [2] it was 64 µM; in [3], 14 µM; in assay [4], 32 µM; in assay [5], 100 µM; in assay [6] it was 9.6 µM.

On to `O=C(O)CCN(O)C(=O)CCCCCCCCc1ccccc1`, for which the half-inhibitory concentration (IC50) is over 100 µM in assay [1]; 93 µM in assay [2]; 23 µM in assay [3]; 22 µM in [4]; 65 µM in assay [5]; 2.9 µM in assay [6].

On to `O=C(O)CCN(O)C(=O)CCCCCCCCC1CCCCC1`, for which the half-maximal inhibitory concentration (IC50) in [1] is over 100 µM; in assay [2], 100 µM; in [3], 17 µM; in assay [4], 81 µM; in [5], over 120 µM; in [6] it was 8 µM.

For orientation: IC50 means the concentration that gives 50% inhibition. For orientation: GI50 means the concentration giving 50% growth inhibition. A lower GI50 goes with greater sensitivity of the cells.
